{"data": "Measured values from different studies", "read-out": "metabolic stability", "species": "human", "note": "Compare with care: the assays were run in different laboratories."}
{"SMILES": "CCCN(CCC)CCCOc1ccc2c(=O)c3c([nH]c2c1)CCCC3", "medium": "liver microsomes", "tested at": "1 µM", "pH": "pH 7.4", "half-life": "37.3 min"}
{"SMILES": "O=c1c2cc(Cl)c(CO)cc2[nH]c(=S)n1Cc1cccnc1", "medium": "liver microsomes", "tested at": "1 µM", "pH": "pH 7.4", "half-life": "57.1 min"}
{"SMILES": "Cc1cccc(CNC(=O)c2cn(CCNC(=O)c3ccccc3Sc3c([N+](=O)[O-])ncn3C)c3cc4c(cc3c2=O)OCO4)n1", "medium": "blood", "tested at": "1 µM", "setting": "whole blood", "half-life": "509 min"}
{"SMILES": "OCc1ccc(-c2nn(Cc3ccccc3)c3ccccc23)o1", "medium": "hepatocytes", "half-life": "6.6 min"}
{"SMILES": "O=c1c2cc(Cl)ccc2[nH]c(=S)n1Cc1ccc(-c2nnn[nH]2)nc1", "medium": "liver microsomes", "tested at": "1 µM", "pH": "pH 7.4", "half-life": "> 186 min"}
{"SMILES": "CCN(CC)CCNC(=O)c1c(C)[nH]c(/C=C2\\C(=O)Nc3ccc(F)cc32)c1C", "medium": "liver microsomes", "tested at": "1 µM", "half-life": "24.3 min"}
{"SMILES": "COc1ccc(Cn2cc(CO[C@@H]3O[C@H]4[C@H](OC[C@H]4O)[C@H]3O)nn2)cc1", "medium": "liver microsomes", "half-life": "120 min"}
{"SMILES": "CCCCCCCCCCCCCCCC(=O)NCCOC(=O)C[C@@H](CN)CC(C)C", "medium": "liver microsomes", "tested at": "1 µM", "pH": "pH 7.4", "half-life": "60.3 min"}
{"SMILES": "COCC(=O)OCc1cc2[nH]c(=S)n(Cc3cccnc3)c(=O)c2cc1Cl", "medium": "liver microsomes", "tested at": "1 µM", "pH": "pH 7.4", "half-life": "< 5 min"}
{"SMILES": "CN(C)CCOc1ccc2c(=O)c3c([nH]c2c1)CCCC3", "medium": "liver microsomes", "tested at": "1 µM", "pH": "pH 7.4", "half-life": "> 60 min"}
{"SMILES": "O=C1c2ccccc2C(=O)N1CCCN1CCN(C(c2ccc(F)cc2)c2ccc(F)cc2)CC1", "medium": "liver microsomes", "tested at": "100 ng/mL", "half-life": "10.2 min"}
{"SMILES": "CCN(CC)CCNC(=O)c1c(C)[nH]c(/C=C2\\C(=O)Nc3ccc(F)cc32)c1C", "medium": "liver microsomes", "tested at": "1 µM", "pH": "pH 7.4", "half-life": "1630 min"}
{"SMILES": "CONC(=O)c1cccc2c1cc(C)n2-c1nc2c(c(NCc3ccccc3)n1)CCCN2", "medium": "liver microsomes", "tested at": "1 µM", "pH": "pH 7.4", "half-life": "13.3 min"}
{"SMILES": "Cc1ncsc1-c1ccc([C@H](CC(=O)N2CCN(c3ccc(C#Cc4ccc(C(=O)N5CCC(n6cc(-c7ccc8c(c7)CCN8C(=O)Cc7cccc(OC(F)(F)F)c7)c7c(N)ncnc76)CC5)cc4)cn3)CC2)NC(=O)[C@@H]2C[C@@H](O)CN2C(=O)[C@@H](NC(=O)C2(F)CC2)C(C)(C)C)cc1", "medium": "hepatocytes", "tested at": "1 µM", "half-life": "> 120 min"}
{"SMILES": "O=c1c2c([nH]c3cccc(Oc4ccc(OC(F)(F)F)cc4)c13)CCCC2", "medium": "liver microsomes", "tested at": "1 µM", "pH": "pH 7.4", "half-life": "12.7 min"}
{"SMILES": "CN(C)CC(=O)OCc1cc2[nH]c(=S)n(Cc3cccnc3)c(=O)c2cc1Cl", "medium": "liver microsomes", "tested at": "1 µM", "pH": "pH 7.4", "half-life": "< 5 min"}
{"SMILES": "Cc1[nH]c(C)c(S(=O)(=O)Nc2ccc(C(F)(F)F)c(Cl)c2Cl)c1C(=O)N1CCC(F)(F)C1", "medium": "liver microsomes", "half-life": "94 min"}
{"SMILES": "O=c1c2ccc(Oc3cccc(OC(F)(F)F)c3)cc2[nH]c2cc(Cl)cc(F)c12", "medium": "liver microsomes", "tested at": "1 µM", "pH": "pH 7.4", "half-life": "> 60 min"}
{"SMILES": "CCOc1ccc(Nc2c3c(nc4ccccc24)CCC3)cc1", "medium": "liver microsomes", "tested at": "0.5 µM", "half-life": "47 min"}
{"SMILES": "CCCN(CCC)CCNc1ccc2c(=O)c3c([nH]c2c1)CCCC3", "medium": "liver microsomes", "tested at": "1 µM", "pH": "pH 7.4", "half-life": "> 60 min"}
{"SMILES": "Cc1[nH]c(C)c(S(=O)(=O)Nc2ccc(C(F)(F)F)c(Cl)c2)c1C(=O)N(C)C", "medium": "liver microsomes", "half-life": "8.7 min"}
{"SMILES": "O=c1c2c([nH]c3cc(Oc4ccc(OC(F)(F)F)cc4)c(F)cc13)CCCC2", "medium": "liver microsomes", "tested at": "1 µM", "pH": "pH 7.4", "half-life": "19.1 min"}
{"SMILES": "O=C(O)Cc1ccccc1Nc1c(Cl)cccc1Cl", "medium": "liver microsomes", "tested at": "2 µM", "pH": "pH 7.4", "half-life": "8.3 min"}
{"SMILES": "CCCN(CCC)CCOc1ccc2c(=O)c3c([nH]c2c1)CCCC3", "medium": "liver microsomes", "tested at": "1 µM", "pH": "pH 7.4", "half-life": "> 60 min"}
{"SMILES": "NCc1ccc(-c2nn(Cc3ccccc3)c3ccccc23)o1", "medium": "liver microsomes", "half-life": "34 min"}
{"SMILES": "O=c1c2c([nH]c3cc(OC(F)(F)F)ccc13)CCCC2", "medium": "liver microsomes", "tested at": "1 µM", "pH": "pH 7.4", "half-life": "8.01 min"}
{"SMILES": "C=CCn1c(=O)c2cnc(Nc3ccc(N4CCN(C)CC4)cc3)nc2n1-c1ccc2c(n1)[C@@](O)(CC)CC2", "medium": "liver microsomes", "half-life": "23 min"}
